Data on 27 molecules can be found in ChEMBL document CHEMBL3102732, “Potential antiviral lignans from the roots of Saururus chinensis with activity against Epstein-Barr virus lytic replication” (J Nat Prod, 2014).

The term CC50 denotes the concentration that lowers cell viability or growth by half. The term EC50 denotes the concentration that produces a half-maximal response.

The structures appear in SMILES notation.

Series [1] is described as follows: Selectivity index, ratio of CC50 for human P3HR1 cells to EC50 for EBV infected in human P3HR1 cells. Also noted: species or system P3HR-1. The procedure, abridged: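 CC50: P3HR-1 cells treated or untreated with compounds, viability counted by Trypan blue exclusion under light microscope 2 days post-treatment, relative to nondrug-treated controls, CC50 from dose-response curves. EC50: TPA (20 ng/mL)/sodium butyrate (0.3 mM)-induced P3HR-1 cells, compounds added 3 h later, EBV EBNA1 DNA quantified by real-time PCR at 48 h. Ratio CC50/EC50.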

Series [2] is described as follows: Cytotoxicity against human P3HR1 cells assessed as cell viability after 2 days by trypan blue staining-based light microscopy. Also noted: species or system P3HR-1.
For the next series, the system named is Human gammaherpesvirus 4. The series can be described thus: Antiviral activity against EBV infected in human P3HR1 cells assessed as inhibition of lytic viral DNA replication after 48 hrs by RT-PCR analysis. The series is classed as functional, organism-based. To be noted: human gammaherpesvirus 4, P3HR-1, 48 h. In short, it runs like this: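 P3HR-1 Burkitt lymphoma cells latently carrying EBV, grown in RPMI 1640 with 10% FBS, induced to lytic replication with TPA 20 ng/mL plus sodium butyrate 0.3 mM. Compounds added 3 h later across a concentration range. At 48 h post-induction, total cellular DNA purified, EBV genome copies quantified by SYBR green real-time PCR for EBNA1. Noninduced background subtracted, normalised to untreated induced cells, EC50 from dose-response curve.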

As to `C/C=C/c1cc(OC)c(O[C@@H](C)[C@@H](O)c2cc(OC)c(OC)c(OC)c2)c(OC)c1`, in series [1], the “Ratio CC50/EC50” value is recorded as 3.2. Also, in series [2], the CC50 at 48 h is 77.3 µM. Moreover, in the series on Human gammaherpesvirus 4, the concentration for a half-maximal effect (EC50) came to 24 µM.

Turning to `COc1ccc([C@H]2O[C@@H](c3ccc(OC)c(OC)c3)[C@@H](C)[C@H]2C)cc1OC`, the “Ratio CC50/EC50” value in series [1] is listed as 1.2. In series [2], the CC50 at 48 h came to 59.8 µM. Besides, in the series on Human gammaherpesvirus 4, the concentration giving a half-maximal response (EC50) was 49.9 µM.

In the case of `C=CCc1cc(OC)c(O[C@H](C)[C@H](OC(C)=O)c2cc(OC)c(OC)c(OC)c2)c(OC)c1`, the “Ratio CC50/EC50” value in series [1] came to 4. For the same molecule, the CC50 at 48 h in series [2] was 85 µM. For the same molecule, the concentration giving a half-maximal response (EC50) in the series on Human gammaherpesvirus 4 worked out at 21.5 µM.

With `C=CCc1cc(OC)c(O[C@H](C)[C@H](O)c2cc(OC)c3c(c2)OCO3)c(OC)c1`, the “Ratio CC50/EC50” value in series [1] was determined as 4. For the same molecule, the 50% cytotoxic concentration (CC50) at 48 h in series [2] was determined as 50.6 µM. In the series on Human gammaherpesvirus 4, the half-maximal effective concentration (EC50) came out at 12.8 µM.

For the molecule `C/C=C/c1cc(OC)c(O[C@H](C)[C@H](OC(C)=O)c2cc(OC)c(OC)c(OC)c2)c(OC)c1`, the “Ratio CC50/EC50” value in series [1] turned out to be 3. Besides, the half-maximal cytotoxic concentration (CC50) at 48 h in series [2] worked out at 76.8 µM. Further, in the series with Human gammaherpesvirus 4, the EC50 came out at 25.4 µM.

On to `C=CCc1cc(OC)c(O[C@H](C)C(=O)c2cc(OC)c(OC)c(OC)c2)c(OC)c1`, for which the “Ratio CC50/EC50” value in series [1] is reported as more than 9.1. Also, the CC50 at 48 h in series [2] was more than 200 µM. In addition, the EC50 with Human gammaherpesvirus 4 was 21.9 µM.

As to `C/C=C/c1ccc(O[C@H](C)[C@H](O)c2ccc(O)c(OC)c2)c(OC)c1`, the “Ratio CC50/EC50” value in series [1] is given as 2.6. Further, the CC50 at 48 h in series [2] came out at 61.3 µM. In addition, the EC50 with Human gammaherpesvirus 4 amounted to 23.8 µM.

In the case of `COc1ccc([C@H]2O[C@@H](c3cc(OC)c(O)c(OC)c3)[C@H](C)[C@@H]2C)cc1OC`, the “Ratio CC50/EC50” value in series [1] was 8.6. The CC50 at 48 h in series [2] is 100 µM. Moreover, the half-maximal effective concentration (EC50) in the series on Human gammaherpesvirus 4 came out at 11.6 µM.

As for `COc1ccc([C@H]2O[C@@H](c3cc(OC)c(OC)c(OC)c3)[C@H](C)[C@@H]2C)cc1OC`, in series [1], the “Ratio CC50/EC50” value is reported as 2.5. Moreover, in series [2], the 50% cytotoxic concentration (CC50) at 48 h was found to be 172 µM. In addition, the half-maximal effective concentration (EC50) in the series on Human gammaherpesvirus 4 was 67.9 µM.

In the case of `COc1cc([C@H]2O[C@@H](c3cc(OC)c4c(c3)OCO4)[C@H](C)[C@@H]2C)cc(OC)c1OC`, the “Ratio CC50/EC50” value in series [1] came out at 2. The 50% cytotoxic concentration (CC50) at 48 h in series [2] amounted to 55 µM. Moreover, the EC50 with Human gammaherpesvirus 4 was found to be 27.3 µM.

Regarding `COc1cc([C@H]2O[C@@H](c3cc(OC)c(OC)c(OC)c3)[C@H](C)[C@@H]2C)cc(OC)c1O`, the “Ratio CC50/EC50” value in series [1] is listed as 2.2. Further, the CC50 at 48 h in series [2] came out at 65.8 µM. Further, the EC50 with Human gammaherpesvirus 4 was found to be 29.5 µM.

Turning to `COc1cc([C@H]2O[C@@H](c3ccc(OC)c(OC)c3)[C@@H](C)[C@H]2C)ccc1O`, in series [1], the “Ratio CC50/EC50” value turned out to be 2.3. In addition, the CC50 at 48 h in series [2] worked out at 62.3 µM. In addition, the half-maximal effective concentration (EC50) with Human gammaherpesvirus 4 was 26.9 µM.

In the case of `COc1cc([C@@H](O)[C@@H](C)Oc2ccc([C@@H]3O[C@H](c4ccc(O)c(OC)c4)[C@H](C)[C@H]3C)cc2OC)ccc1O`, the “Ratio CC50/EC50” value in series [1] was found to be 3.3. The half-maximal cytotoxic concentration (CC50) at 48 h in series [2] came out at 23.2 µM. Further, the EC50 with Human gammaherpesvirus 4 was 6.95 µM.

Consider `COc1cc([C@H]2O[C@@H](c3cc(OC)c(OC)c(OC)c3)[C@H](C)[C@@H]2C)cc(O)c1OC`, for which the “Ratio CC50/EC50” value in series [1] was 1.9. Also, the CC50 at 48 h in series [2] turned out to be 32 µM. In addition, the concentration giving a half-maximal response (EC50) in the series on Human gammaherpesvirus 4 came out at 16.7 µM.

Regarding `COc1ccc([C@@H](O)[C@@H](C)Oc2ccc([C@H]3O[C@H](c4ccc(OC)c(OC)c4)[C@H](C)[C@H]3C)cc2OC)cc1OC`, the “Ratio CC50/EC50” value in series [1] is given as 65. The cytotoxic concentration (CC50) at 48 h in series [2] turned out to be 110 µM. Moreover, in the series with Human gammaherpesvirus 4, the 50% effective concentration (EC50) came to 1.7 µM.

With `COc1ccc([C@@H](O)[C@@H](C)Oc2ccc(C(=O)[C@H](C)[C@H](C)C(=O)c3ccc(O[C@H](C)[C@H](O)c4ccc5c(c4)OCO5)c(OC)c3)cc2OC)cc1OC`, the “Ratio CC50/EC50” value in series [1] is given as more than 12.4. For the same molecule, the CC50 at 48 h in series [2] was more than 200 µM. Further, in the series with Human gammaherpesvirus 4, the half-maximal effective concentration (EC50) was 16.2 µM.

In the case of `COc1cc([C@@H](O)[C@@H](C)Oc2ccc([C@H]3O[C@H](c4ccc(O[C@H](C)[C@H](O)c5ccc(OC)c(OC)c5)c(OC)c4)[C@H](C)[C@H]3C)cc2OC)ccc1O`, the “Ratio CC50/EC50” value in series [1] came out at 9.2. For the same molecule, the half-maximal cytotoxic concentration (CC50) at 48 h in series [2] is 69.5 µM. The EC50 in the series on Human gammaherpesvirus 4 came to 7.55 µM.

In the case of `COc1ccc([C@@H](O)[C@@H](C)Oc2ccc([C@H]3O[C@H](c4ccc(O[C@H](C)[C@H](O)c5ccc6c(c5)OCO6)c(OC)c4)[C@H](C)[C@H]3C)cc2OC)cc1O`, the CC50 at 48 h in series [2] stood at 26.5 µM. Also, in the series with Human gammaherpesvirus 4, the EC50 was found to be 2.69 µM.

With `COc1cc(C(=O)[C@@H](C)Oc2c(OC)cc(/C=C/CO)cc2OC)cc(OC)c1OC`, in series [1], the “Ratio CC50/EC50” value is reported as more than 2.5. Moreover, the CC50 at 48 h in series [2] was more than 200 µM. Also, the EC50 with Human gammaherpesvirus 4 was 80.1 µM.

Consider `C=CCc1cc(OC)c(O[C@H](COC(C)=O)[C@H](O)c2cc(OC)c(OC)c(OC)c2)c(OC)c1`, for which the “Ratio CC50/EC50” value in series [1] came to 3.7. Besides, the 50% cytotoxic concentration (CC50) at 48 h in series [2] stood at 194 µM. Besides, the half-maximal effective concentration (EC50) in the series on Human gammaherpesvirus 4 came to 53.3 µM.

Turning to `COc1cc([C@@H](OC(C)=O)[C@@H](C)Oc2c(OC)cc(/C=C/CO)cc2OC)cc(OC)c1OC`, the “Ratio CC50/EC50” value in series [1] is more than 4.2. For the same molecule, the 50% cytotoxic concentration (CC50) at 48 h in series [2] was more than 200 µM. Moreover, in the series on Human gammaherpesvirus 4, the concentration for a half-maximal effect (EC50) worked out at 44.3 µM.

On to `C/C=C/c1cc(OC)c(O[C@H](C)[C@H](O)c2cc(OC)c3c(c2)OCO3)c(OC)c1`, for which the “Ratio CC50/EC50” value in series [1] is listed as 4.2. Also, in series [2], the CC50 at 48 h stood at 90.3 µM. Further, the EC50 in the series on Human gammaherpesvirus 4 was 21.7 µM.

As to `COc1ccc([C@@H](O)[C@@H](C)Oc2ccc([C@H]3O[C@@]4(c5ccc(O[C@H](C)[C@H](O)c6ccc(OC)c(OC)c6)c(OC)c5)O[C@@]4(C)[C@H]3C)cc2OC)cc1OC` (relative stereo), the “Ratio CC50/EC50” value in series [1] is given as 4.4. The CC50 at 48 h in series [2] came out at 64.8 µM. For the same molecule, the EC50 with Human gammaherpesvirus 4 is 14.5 µM.

On to `COc1cc([C@@H](O)[C@@H](C)Oc2ccc([C@H]3O[C@H](c4ccc(O[C@H](C)[C@H](O)c5ccc6c(c5)OCO6)c(OC)c4)[C@H](C)[C@H]3C)cc2OC)ccc1O` [4-O-DEMETHYLMANASSANTIN B], for which the “Ratio CC50/EC50” value in series [1] came out at 20.2. For the same molecule, the CC50 at 48 h in series [2] was 70.8 µM. Moreover, in the series with Human gammaherpesvirus 4, the EC50 came out at 3.52 µM.

For `COc1cc([C@H]2O[C@@H](c3cc(OC)c(OC)c(OC)c3)[C@H](C)[C@H]2C)cc(OC)c1OC` [EPIGRANDISIN], the “Ratio CC50/EC50” value in series [1] is listed as more than 8. In addition, in series [2], the CC50 at 48 h was more than 200 µM. Further, in the series on Human gammaherpesvirus 4, the concentration giving a half-maximal response (EC50) was 25 µM.

Take `COc1ccc([C@@H](O)[C@@H](C)Oc2ccc([C@H]3O[C@H](c4ccc(O[C@H](C)[C@H](O)c5ccc6c(c5)OCO6)c(OC)c4)[C@H](C)[C@H]3C)cc2OC)cc1OC` [MANASSANTIN B]: the “Ratio CC50/EC50” value in series [1] is recorded as more than 116.4. For the same molecule, the CC50 at 48 h in series [2] was more than 200 µM. In the series with Human gammaherpesvirus 4, the EC50 was determined as 1.72 µM.

For `COc1ccc([C@H](O)[C@@H](C)Oc2ccc([C@H]3O[C@H](c4ccc5c(c4)OCO5)[C@H](C)[C@H]3C)cc2OC)cc1OC` [SAUCERNEOL D], the “Ratio CC50/EC50” value in series [1] came out at 41.1. Further, the 50% cytotoxic concentration (CC50) at 48 h in series [2] is 45 µM. Further, in the series with Human gammaherpesvirus 4, the concentration giving a half-maximal response (EC50) worked out at 1.09 µM.
